# Hits are enriched below; roughly 2.4% of the tested compounds scored in any of these assays.
# Neddyl block – inhibitors of human cullin neddylation; TR-FRET cullin neddylation, biochemical; inhibition, % at 25 µM; hit rate 0.58% among 360,000; P61081+Q13564; in the data active = inhibition above about 36%
# Target sequence (P61081 whole entry, looked up): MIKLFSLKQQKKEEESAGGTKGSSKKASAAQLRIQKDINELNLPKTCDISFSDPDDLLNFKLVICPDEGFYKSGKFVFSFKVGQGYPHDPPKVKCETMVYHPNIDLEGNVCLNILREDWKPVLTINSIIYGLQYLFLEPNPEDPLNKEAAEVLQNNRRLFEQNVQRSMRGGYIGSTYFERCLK
# Target sequence (Q13564 whole entry, looked up): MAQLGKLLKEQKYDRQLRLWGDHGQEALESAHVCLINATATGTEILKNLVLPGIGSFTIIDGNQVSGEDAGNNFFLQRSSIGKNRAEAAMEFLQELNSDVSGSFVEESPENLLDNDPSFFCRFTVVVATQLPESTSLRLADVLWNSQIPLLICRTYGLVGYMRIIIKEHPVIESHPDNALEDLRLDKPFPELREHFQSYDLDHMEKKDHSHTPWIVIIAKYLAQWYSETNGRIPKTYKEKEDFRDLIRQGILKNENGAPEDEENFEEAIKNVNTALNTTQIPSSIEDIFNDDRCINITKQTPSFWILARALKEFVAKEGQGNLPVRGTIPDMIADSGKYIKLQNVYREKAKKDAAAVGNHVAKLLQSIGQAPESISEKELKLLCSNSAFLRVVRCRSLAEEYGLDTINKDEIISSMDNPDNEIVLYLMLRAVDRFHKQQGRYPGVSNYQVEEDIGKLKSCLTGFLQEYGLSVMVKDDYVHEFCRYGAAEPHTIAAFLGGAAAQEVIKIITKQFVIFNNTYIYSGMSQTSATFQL
# Rpn11 inh – inhibitors of human proteasome Rpn11. human 26S proteasome, Ub4-pepOG fluorescence polarization; 20S core pre-blocked with epoxomicin. inhibition, % at 20 µM. hit rate 0.59% among 360,000. AID 588493;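 active = inhibition at 20 µM, scaled to each plate's controls, above about 33%, limit read from the data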
# HNF4A DNA FP – change in binding of human HNF4 alpha to DNA | hit rate 0.3% among 360,000 | P41235 | activity change, % at 10 µM | HNF4a-FITC DNA binding, fluorescence polarization, 1 h; in the data active = activity change above about 30%, passing the limit was not always enough
# TbMetRS inhib – blocks T. brucei methionyl-tRNA synthetase activity. purified T. brucei MetRS, ATP depletion, Kinase-Glo luminescence. inhibition, % at 11.9 µM. hit rate 0.4% among 360,000. AID 624268;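 active = inhibition above a per-plate cutoff of the control wells' mean inhibition plus 3 SD, cut at about 5.5% in these data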;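 note: 0% = DMSO wells median and 100% = median of wells with control inhibitor compound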
#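 Assay system: T. brucei methionyl-tRNA synthetase, purified | Medium: HEPES buffer with MgCl2, KCl, DTT, spermine, BSA, pyrophosphatase | Compound: 11.9 µM single point | Incubation: 15 min enzyme-compound preincubation, 2 h reaction, 10 min detection, 25 °C | Measured by: Kinase-Glo luciferase luminescence reporting remaining unconsumed ATP | Measure: % inhibition normalized to control-well medians | Replication: Singlicate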
# CSN deneddyl inh – blocks human CSN-mediated cullin deneddylation; inhibition, % at 12.5 µM; Purified CSN, SCF-Nedd8-OG deneddylation, fluorescence polarization; AID 651999; Q92905; hit rate 0.38% among 360,000;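 active = pattern-corrected inhibition above about 35%, with an unprinted fluorescence ratio check between 0.5 and 1.5, limit read from the data, passing the limit was not always enough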;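 note: 0% = enzyme with substrate and 100% = substrate without enzyme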
#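 assay system = purified human Csn5 enzyme expressed in HEK293T cells | amount = 0.24 nM enzyme | buffer or medium = Tris/NaCl/DTT buffer, pH 7.5 | reagent = 10 nM SCFSkp2-Nedd8OG | compound = one concentration, 12.5 µM, 0.25% DMSO | times = 90 min reaction at room temperature | signal = FP | read-out basis = % inhibition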
# PREPL inhibitor – human PREPL enzyme inhibition | Q4J6C6 | recombinant PREPL, fluorescence polarization activity-based probe | inhibition, % at 5.96 µM | hit rate 0.68% among 320,000 | AID 2751;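 note: 0% = enzyme with DMSO and 100% = wells lacking enzyme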
# PREPL confirm – human PREPL inhibition, confirmation; recombinant PREPL, fluorescence polarization activity probe; shares compounds with PREPL inhibitor; inhibition, % at 5.96 µM; hit rate 67% among 2,000;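 note: 0% = protein with DMSO and 100% = wells lacking protein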
# * marks the source's active call; other numbers are inactive results; / = no result given. Cut-off read from the data, not from the text of the source, unless noted: active = inhibition above about 43%; inactive = the rest.
SMILES,Neddyl block,Rpn11 inh,HNF4A DNA FP,TbMetRS inhib,CSN deneddyl inh,PREPL inhibitor,PREPL confirm
COc1ccc(Nc2nc(N)nc(CN3CCc4ccccc4C3)n2)cc1,-12.8,0.8,-2.7,-1.0,4.7,43.4*,33.2
C=CC[C@H]1C=C[C@@H](C(C(=O)OC)C(=O)OC)CN1C(C)=O,3.9,-3.0,3.7,0.1,0.9,/,/
CCN1CCN(S(=O)(=O)c2ccc(Cl)c(C(=O)N(C)Cc3cccc(Cl)c3Cl)c2)CC1,3.2,-11.9,-3.5,-0.4,4.2,55.2*,42.5
C[C@@H]1NC(=O)[C@H](CCCN=C(N)N)NC(=O)c2cc([N+](=O)[O-])cc(I)c2NCCC[C@@H](C(N)=O)NC1=O,-39.3,2.4,-2.3,-0.3,1.4,43.4*,22.1
COC(=O)[C@H](C)NC(=O)c1cc2c(cn1)[nH]c1ccccc12,19.8,1.8,-1.9,0.3,5.5,-3.5,/
C[Si](C)(C)n1ccnc1,4.6,-1.5,-0.6,-0.6,0.4,0.9,/
CCn1c(=O)c2ccccc2n2c(SCC(=O)N3CCc4ccccc4C3)nnc12,6.4,-4.0,3.3,-1.0,-1.5,8.3,/
COc1cc(/C=C2/NC(=O)NC2=O)ccc1OCC(=O)Nc1ccc(F)cc1,35.3,-0.8,3.1,-0.4,4.6,86.6*,10.2
COc1cccc(-c2ccc(SCC(=O)NC3CCCCC3)nn2)c1,-1.3,0.7,-1.4,-0.3,-2.6,43.7*,42.8
Cn1c(=O)c(NCCc2ccccc2)c2c3c(cccc31)C(=O)c1ccccc1-2,-484.2,-154.0,-44.5,0.4,-81.7,163.4*,166.4*
O=C(C1CCN(c2ncnc3c2nc2n3CCCCC2)CC1)N1CCN(c2cccc(Cl)c2)CC1,-0.8,-9.3,3.8,0.3,2.5,49.3*,46.8*
O=[N+]([O-])c1ccc(N/N=C/c2cccc(O)c2O)c(S(=O)(=O)N2CCOCC2)c1,-17.7,-7.9,-0.8,-0.3,-7.3,-2.2,/
Cc1ccc(CN2[C@@H](CC(C)C)COCCS2(=O)=O)cc1,12.4,2.6,-3.9,-0.6,1.7,1.7,/
c1cc(CNc2ccc(N3CCOCC3)cc2)ccn1,-6.3,-3.4,0.8,-0.7,6.9,21.7,/
Cc1ccc(-c2nc3ccccc3[nH]2)cn1,28.8,2.0,-0.7,0.0,7.1,0.9,/
Cn1c(=O)cc2c3c(c(N4CCCCC4)ccc31)C(=O)c1ccccc1-2,-56.4,-117.9,-84.4,-0.7,-74.9,54.9*,57.4*
COc1ccccc1NC(=O)NNC(=O)c1ccc2ccccc2c1,-7.6,-1.9,-4.0,0.0,-1.6,/,/
Cn1c(=O)c2cc(NC(=O)Nc3cccnc3)ccc2n1Cc1cccc(C(F)(F)F)c1,/,-3.8,2.4,2.0,-1.0,/,/
CN(Cc1ccco1)c1ncnc2ccc(-c3ccccc3Cl)cc12,-41.6,3.5,0.0,-0.3,-1.1,45.2*,20.1
COc1cc(NC(=O)c2ccc(COc3ccccc3Br)o2)cc(OC)c1OC,-1.9,-1.2,0.2,0.2,0.8,44.2*,40.5
OC(CNC1CCCC1)COCCOc1ccc(Br)cc1 (centres undefined),-0.4,-5.1,3.0,-0.6,-1.2,46.3*,34.6
Cc1ccccc1-c1nc(CN2CCC(C(=O)N3CCN(c4ccccn4)CC3)CC2)c(C)o1,18.2,9.1,0.7,-0.4,3.0,49.3*,43.0
O=C(CSc1nnc(CCc2nc3ccccc3[nH]2)n1-c1ccccc1)NCc1ccco1,0.8,-4.1,-1.8,0.6,-1.6,12.2,/
CC(=O)N1CCN(c2ccc(NCc3ccc(F)cc3)cc2)CC1,4.3,1.9,1.6,-0.4,-0.5,66.8*,39.2
COC(=O)/C(C#N)=C/c1c(N2CCN(c3ccc(OC)cc3)CC2)nc2c(C)cccn2c1=O,5.6,-4.9,-2.1,-0.4,16.4,48.2*,45.9*
SMILES,Neddyl block,Rpn11 inh,HNF4A DNA FP,TbMetRS inhib,CSN deneddyl inh,PREPL inhibitor,PREPL confirm
O=C(C[C@H]1C[C@H](C(=O)N2CCOCC2)[C@@]2(CCC3CCCC3)c3[nH]c4cc(-c5ccco5)ccc4c3CCN2C1=O)NCCN1CCOCC1,/,17.2,6.7,-1.1,10.7,/,/
CCn1c(SCC(=O)N2CCc3ccccc3C2)nc2sc(C)c(C)c2c1=O,-6.8,-3.1,1.9,0.5,-1.8,44.4*,42.5
C/C(N)=C(/C#N)C(=O)COC(=O)CC1CCCC1,4.4,-4.5,1.6,-1.6,5.6,21.3,/
COc1ccccc1CN(C)C(=O)c1ccc(S(=O)(=O)NCc2ccco2)cc1,11.8,7.8,0.8,0.1,-6.2,11.6,/
Cc1cc(C(=O)COc2cccc3cccnc23)c(C)n1C,35.6,-118.2,-38.8,-0.7,-48.3,64.7*,9.9
O=C(CCNC(=O)c1ccc([N+](=O)[O-])cc1)Nc1ccc(N2CCOCC2)cc1N1CCOCC1,-33.6,2.4,0.1,-0.7,2.4,3.5,/
CCCCNC(=O)COc1ccccc1C(=O)c1cc(C#N)c(=O)n(CCOC)c1,6.1,-2.2,2.8,-0.2,0.7,-4.6,/
COc1cc([N+](=O)[O-])ccc1-c1ccc(/C=N/NC(=O)OC(C)(C)C)o1,-3.8,/,20.0,-0.3,4.9,7.1,/
Cc1ccc(CNc2ccc(N3CCOCC3)cc2)cc1,22.8,3.7,-4.2,0.1,1.5,44.1*,33.9
Cc1ccc(O)c(NC(=O)c2onc(C)c2Cl)c1,-5.1,11.7,0.3,-0.8,2.3,1.6,/
CCCNC(=O)C(Cc1cccc(C#N)c1)NC(=O)c1cccc([N+](=O)[O-])c1 (centres undefined),-55.0,-3.3,-4.8,0.3,-4.4,10.9,/
C[C@@H]1NC(=O)[C@H](CCC(N)=O)NC(=O)c2cc([N+](=O)[O-])cc(I)c2NCCC[C@@H](C(N)=O)NC1=O,-54.4,-18.8,2.6,0.1,25.3,15.8,/
Cc1ccsc1C(=O)Nc1ccc(F)c([N+](=O)[O-])c1,-31.5,-5.1,2.4,0.0,3.8,45.5*,38.0
O=C1c2ccccc2C(c2nnnn2-c2ccc3c(c2)OCCO3)N1CCCn1ccnc1 (centres undefined),-5.8,/,-0.3,-0.9,-4.0,/,/
Cn1c(=O)c(NCCO)c2c3c(cccc31)C(=O)c1ccccc1-2,-104.7,-179.2,-80.0,-0.5,-74.6,89.9*,102.8*
CCOc1ccc(NC(=O)CN2CCN(c3ccc(F)cc3)CC2)cc1S(=O)(=O)N1CCCC1,7.6,-1.0,1.7,-0.4,-2.5,/,/
O=C(CC1C[C@H](C(=O)N2CCCCC2)[C@@]2(CCc3ccccc3)c3[nH]c4ccccc4c3CCN2C1=O)NCc1ccco1 (some centres undefined),4.1,6.1,3.2,0.0,-0.5,15.2,/
Cc1ccc(NS(=O)(=O)c2cc3c4c(cccc4c2)C(=O)NC3=O)cc1C,-22.4,-21.0,0.6,0.3,5.4,44.7*,31.0
N#Cc1ccccc1COC(=O)c1ccc(Br)o1,-2.0,4.2,-1.1,-0.2,-0.9,-10.8,/

# Screening data (PubChem)
